FN deposition inh: fibronectin deposition inhibition; AH1F fibroblasts, Alexa488-fibronectin deposition fluorescence, overnight; inhibition, % at 12.6 µM; 350,000 compounds, 0.086% hits; AID 743247;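 active = mean inhibition across replicates of 30% or more, regardless of how many single replicates reach that level; inconclusive = mean under 30% yet at least half of replicates reach 30%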
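Schedule: 1 h cell adhesion before compound, then overnight fibronectin incubation; test system: AH1F fibroblast monolayer depositing Alexa488-labelled fibronectin into matrix; quantity: 10000 AH1F cells per well; probe or stimulus: fluorescent fibronectin at 24 nM final; signal: fluorescence, ex 485 nm, em 525 nm; evaluation: percent inhibition as loss of matrix-bound fibronectin fluorescence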
DENV2 CPE: DENV2-induced cell death inhibition. 350,000 compounds, 1.7% hits. DENV2-infected cells, cytopathic effect rescue, plate reader. CPE inhibition, % at 9.99 µM; in the data active = CPE inhibition above about 20%, passing the limit was not always enough; inconclusive = no clear call, values can overlap the other calls; tested in BHK-21 cells
PglD DTNB: PglD (C. jejuni) enzyme inhibition. 360,000 compounds, 0.098% hits. inhibition, % at 12.5 µM. purified PglD enzyme, DTNB colorimetric CoA detection; in the data active = inhibition above about 16%, passing the limit was not always enough; inconclusive = no clear call, values can overlap the other calls
HIV Env fusion: blocks HIV Env-driven cell-cell fusion; HeLa-JRFL Env/CEM21 cell fusion, luciferase; AID 651610; 360,000 compounds, 1.1% hits; inhibition, % at 12.3 µM;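 active = mean replicate inhibition score of at least 50 and every replicate individually at or above 50; inconclusive = only one of the two criteria met; inactive = mean below 50 and not all replicates reaching 50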
Ecoli rRNA inh: inhibitors of bacterial rRNA selective over humanized ribosomes. 350,000 compounds, 1.6% hits. GFP signal change (wild-type ribosome), % (no concentration beside the values). E. coli WT GFP vs humanized-ribosome RFP mutants, fluorescence, 24 h; stronger effect = lower value; DMSO median 0, no signal -100. AID 720706;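 active = significant combined selectivity score with lowered wild-type GFP, culture density cut under 30%, mutant RFP and density less affected; inactive = any of these conditions unmet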
PGC1a acetyl inh: lowers PGC1a acetylation signal in U2OS cells; 350,000 compounds, 0.17% hits; AlphaScreen anti-acetyl-lysine; with virally co-expressed GCN5 acetyltransferase; inhibition, % at 15.6 µM;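 active = every replicate shows inhibition of at least 40%; inconclusive = mean inhibition at least 40% but some replicate below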
Large screens that a line does not name were inactive; ! = repeats disagree; [ ] = dose if it differs, or a comment. Only some compounds are listed: those with a hit (about 3.5% of all), similar ones and a draw of the others.

Cc1nn(-c2ccc(C(=O)O)cc2)c2c1C(=O)CC(C)(C)C2	none (no result: PglD DTNB)
C[C@H](CO)N1C[C@H](C)[C@H](CN(C)CC2CC2)Oc2ccc(NC(=O)Nc3ccc4c(c3)OCO4)cc2CC1=O	HIV Env fusion 65[16.7 µM] (no result: FN deposition inh, PGC1a acetyl inh)
Cc1cccc(-c2ccc([C@H]3[C@@H](CO)N4C(=O)CN(C(=O)c5ccc6c(c5)OCO6)C[C@@H]34)cc2)c1	none (no result: PglD DTNB, HIV Env fusion, PGC1a acetyl inh)
Cc1ccc(S(=O)(=O)Oc2ccccc2-c2ccccc2)cc1	HIV Env fusion 60
COc1cccc(-n2c(SCC(=O)NCC3CCCO3)nc3c([nH]c4ccccc43)c2=O)c1 (stereo not given)	Ecoli rRNA inh -24
CCNC(=O)C[C@@H]1CC[C@H]2[C@@H](COc3ccc(NC(=O)Nc4c(C)noc4C)cc3C(=O)N2C)O1	DENV2 CPE inconclusive
O=C(CNC(=O)C(c1ccccc1)c1ccccc1)N/N=C\c1cccc(O)c1	none
CCOc1cccc(/C=C/c2ccc3cccc(O)c3n2)c1O	none (no result: PGC1a acetyl inh)
NC1=NC(=O)C(=Cc2ccccc2)S1	DENV2 CPE 30 (no result: PglD DTNB, PGC1a acetyl inh)
C[C@H](NC(=O)CCCOc1ccc(Cl)cc1Cl)c1nnc2ccccn12	DENV2 CPE 41
N#C[C@H]1[C@@H](c2ccc(C#CCC3CCCC3)cc2)[C@@H](CO)N1C(=O)c1ccccn1	none
Cc1cccn2c(=O)c(/C=C(\C#N)C(=O)NCc3ccco3)c(N3CCCCC3)nc12	none (no result: HIV Env fusion)
CCOC(=O)c1c(NC(=O)CN(CC)CC)sc2c1CCN(C(=O)OCC)C2	none (no result: FN deposition inh, DENV2 CPE, HIV Env fusion)
CC[C@@]12C(=O)N(c3cccc(Br)c3)C(=O)N1[C@H](c1ccc(Cl)cc1)[C@@H]1C(=O)N(C3CCCCC3)C(=O)[C@@H]12	HIV Env fusion 94.2 (no result: PGC1a acetyl inh)
O=C(Cc1cccc(NC(=O)C2CCCN(C(=O)CCc3ccccc3)C2)c1)Nc1cccc(C(=O)N2CCCCC2)c1 (stereo not given)	Ecoli rRNA inh -18
O=C(COC(=O)c1n[nH]c2ccccc12)Nc1ccccc1	none (no result: PglD DTNB, PGC1a acetyl inh)
O=C(c1ccccn1)N1CC(=O)N2[C@H](C1)[C@H](c1ccc(C#CCc3ccccc3)cc1)[C@@H]2CO	DENV2 CPE 54 (no result: FN deposition inh, PglD DTNB, HIV Env fusion)
Cc1noc(C)c1NC(=O)Nc1cccc2c1O[C@H](CN(C)Cc1ccc(C(=O)O)cc1)[C@@H](C)CN([C@@H](C)CO)C2=O	none (no result: FN deposition inh, HIV Env fusion)
C[C@H]1CN([C@@H](C)CO)C(=O)c2cc(NC(=O)Nc3ccc4c(c3)OCO4)ccc2O[C@@H]1CN(C)Cc1ccc(Cl)c(Cl)c1	none (no result: FN deposition inh, HIV Env fusion)
O=C(c1c[nH]c(C(=O)C(Cl)(Cl)Cl)c1)c1ccc(F)cc1Cl	Ecoli rRNA inh -35 (no result: PglD DTNB)
N/C(=N\OC(=O)Cc1ccc(Cl)cc1)c1cccnc1	none (no result: FN deposition inh, DENV2 CPE, HIV Env fusion)
O=C(CSc1n[nH]c(=O)n1C1CC1)Nc1cc(Cl)ccc1Oc1ccccc1	HIV Env fusion 128 (no result: FN deposition inh, DENV2 CPE, Ecoli rRNA inh)
CNc1cc([N+](=O)[O-])ccc1OCc1ccccc1	none
CCN(Cc1ccncc1)C(=O)c1ccco1	DENV2 CPE 25 (no result: FN deposition inh)
Cc1ccn2cc(-c3cccc(S(=O)(=O)N4CCCCC4)c3)nc2c1	Ecoli rRNA inh -44
O=C(N1CCN(Cc2ccc3c(c2)OCO3)CC1)C(Cl)(Cl)Cl	Ecoli rRNA inh -19
COC(=O)C1C(OC)=CC(=O)C2CCCCC21 (stereo not given)	HIV Env fusion 57 (no result: PglD DTNB, PGC1a acetyl inh)
COc1ccc(C(=O)NC(C)c2nc3ccccc3n2C)cc1OC (stereo not given)	none (no result: DENV2 CPE, Ecoli rRNA inh)
C[C@@H]1CN([C@H](C)CO)C(=O)Cc2cc(NS(=O)(=O)c3cccs3)ccc2O[C@H]1CN(C)C(=O)Nc1cccc2ccccc12	none (no result: FN deposition inh)
Cc1ccc(S(=O)(=O)Nc2ccc3c(c2)CC(=O)N([C@@H](C)CO)C[C@H](C)[C@@H](CN(C)C(=O)Nc2c(C)noc2C)O3)cc1	none (no result: FN deposition inh)
COc1ccc(/C=C2\CCCCC2=O)cc1	none
c1ccc(COn2nnc3ccccc32)c(COn2nnc3ccccc32)c1	Ecoli rRNA inh -42.7 (no result: FN deposition inh, HIV Env fusion)
COc1ccc(NC(=O)N(C)C[C@H]2Oc3ccc(NC(=O)NC4CCCCC4)cc3C(=O)N([C@@H](C)CO)C[C@@H]2C)cc1	DENV2 CPE 46 (no result: FN deposition inh)
COc1ccc2c3c([nH]c2c1)[C@@H](CO)N(C(=O)Nc1ccc(F)cc1)CC31CCN(CC2CC2)CC1	DENV2 CPE 56 (no result: FN deposition inh, PglD DTNB, PGC1a acetyl inh)
Cc1occc1C(=O)NCc1ccccc1	none (no result: FN deposition inh, DENV2 CPE, HIV Env fusion, Ecoli rRNA inh)
COc1ccc(C2c3ccc4ccccc4c3Oc3ncn(CCCO)c(=N)c32)cc1OC (stereo not given)	Ecoli rRNA inh -19.5 (no result: PglD DTNB, PGC1a acetyl inh)
C[C@H]1CCCCO[C@H](CN(C)S(C)(=O)=O)[C@@H](C)CN([C@@H](C)CO)C(=O)c2cc(NS(=O)(=O)c3cn(C)cn3)ccc2O1	none (no result: FN deposition inh)
CCc1ccc(C(=O)NNC(=O)c2c(CC)noc2C)cc1	DENV2 CPE 37 (no result: PGC1a acetyl inh)
NC(=O)CC(NC(=O)c1cccc(Br)c1)c1ccc(NCCN2CCOCC2)c([N+](=O)[O-])c1 (stereo not given)	DENV2 CPE 29 (no result: PglD DTNB, PGC1a acetyl inh)
COc1ccc2c3c([nH]c2c1)[C@H](CO)N(Cc1nccs1)CC31CN(C(=O)C2CCOCC2)C1	none (no result: FN deposition inh, PglD DTNB, HIV Env fusion)
C[C@@H]1CN([C@@H](C)CO)S(=O)(=O)c2ccc(C#CC(C)(C)O)cc2O[C@H]1CN(C)C(=O)CC1CC1	none
C[C@@H]1CN([C@@H](C)CO)C(=O)Cc2cc(NC(=O)C3CCCCC3)ccc2O[C@H]1CN(C)Cc1ccc2c(c1)OCO2	none (no result: FN deposition inh)
COc1ccc(S(=O)(=O)N(C)C[C@@H]2OCc3cn(nn3)CCCC(=O)N([C@@H](C)CO)C[C@@H]2C)cc1	none
Cc1ccccc1Nc1nc(N)nc(-c2oc3ccccc3c2C)n1	DENV2 CPE 69, Ecoli rRNA inh -36
C[C@@H]1CN([C@@H](C)CO)C(=O)CCCn2cc(nn2)CO[C@@H]1CN(C)Cc1ccc(C(F)(F)F)cc1	none (no result: DENV2 CPE, PglD DTNB, HIV Env fusion)
CCCCN1C=CC(=C2C(=O)c3ccccc3C2=O)C=C1	HIV Env fusion 84 (no result: DENV2 CPE)

Source: PubChem (Broad Institute)
